{"source": "ChEMBL document CHEMBL5712896", "about": "“Targeting EHMT2 reverses EGFR-TKI resistance in NSCLC by epigenetically regulating the PTEN/AKT signaling pathway” (2018)", "key": {"PC-9/ER [1]": {"system": "PC-9/ER", "test": "Induction of apoptosis in human PC-9/ER cells assessed as early apoptotic cells at 1 uM for 48 hrs by annexin V/PI staining based flow cytometric analysis (reference value: 0.9%)", "format": "functional"}, "PC-9/ER [2]": {"system": "PC-9/ER", "test": "Induction of apoptosis in human PC-9/ER cells assessed as late apoptotic cells at 1 uM for 48 hrs by annexin V/PI staining based flow cytometric analysis in presence of PTEN vector relative to control", "format": "functional", "in_short": "(§1)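 PC9/ER cells given a PTEN expression vector or mock vector, then Erlotinib 1 μM for 48 h. Cells stained with Annexin V–FITC/PI (5 min, room temperature, dark) and analyzed by flow cytometry.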"}, "PC-9/ER [3]": {"system": "PC-9/ER", "test": "Induction of apoptosis in human PC-9/ER cells assessed as late apoptotic cells at 1 uM for 48 hrs by annexin V/PI staining based flow cytometric analysis in presence of […] siRNA (reference value: 4.2%)", "format": "functional"}, "PC-9 [4]": {"system": "PC-9", "test": "Induction of apoptosis in human PC-9 cells assessed as late apoptotic cells at 0.1 uM for 48 hrs by annexin V/PI staining based flow cytometric analysis relative to control", "format": "functional", "in_short": "(§2)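 PC9 cells given PTEN siRNA or scramble siRNA, then Erlotinib 0.1 μM for 48 h. Apoptosis by Annexin V–FITC/PI staining for 5 min at room temperature in the dark, read by flow cytometry.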"}, "PC-9 [5]": {"system": "PC-9", "test": "Induction of apoptosis in human PC-9 cells assessed as early apoptotic cells at 0.1 uM for 48 hrs by annexin V/PI staining based flow cytometric analysis relative to control", "format": "functional", "in_short": "as §2"}, "PC-9/ER [6]": {"system": "PC-9/ER", "test": "Induction of apoptosis in human PC-9/ER cells assessed as late apoptotic cells at 1 uM for 48 hrs by annexin V/PI staining based flow cytometric analysis relative to control", "format": "functional", "in_short": "as §1"}, "PC-9 [7]": {"system": "PC-9", "test": "Induction of apoptosis in human PC-9 cells assessed as viable cells at 0.1 uM for 48 hrs by annexin V/PI staining based flow cytometric analysis in presence of PTEN-siRNA relative to control", "format": "functional", "details": "read-out: Activity", "in_short": "as §2"}, "PC-9 [8]": {"system": "PC-9", "test": "Induction of apoptosis in human PC-9 cells assessed as viable cells at 0.1 uM for 48 hrs by annexin V/PI staining based flow cytometric analysis relative to control", "format": "functional", "details": "read-out: Activity", "in_short": "as §2"}, "PC-9/ER [9]": {"system": "PC-9/ER", "test": "Antitumor activity against human PC-9/ER cells xenografted in SCID mouse assessed as inhibition of tumor growth at 12.5 mg/kg, ip daily for 3 weeks", "format": "functional, organism-based", "in_short": "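Male SCID mice, 7–8 weeks old, injected s.c. in the right flank with 5 × 10^6 PC9/ER cells in PBS. At an average tumor volume of 50 mm3, randomized into groups of n = 6: saline, UNC0642 2.5 mg/kg bid i.p., Erlotinib 12.5 mg/kg/day i.p., or both. Tumor volume tracked and body weight recorded; tumors weighed after sacrifice at 3 weeks.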"}, "PC-9/ER [10]": {"system": "PC-9/ER", "test": "Induction of apoptosis in human PC-9/ER cells assessed as necrotic cells at 1 uM for 48 hrs by annexin V/PI staining based flow cytometric analysis in presence of PTEN vector relative to control", "format": "functional", "in_short": "as §1"}, "PC-9/ER [11]": {"system": "PC-9/ER", "test": "Induction of apoptosis in human PC-9/ER cells assessed as viable cells at 1 uM for 48 hrs by annexin V/PI staining based flow cytometric analysis in presence of scramble non-target siRNA (reference value: 92.2%)", "format": "functional", "details": "read-out: Activity"}, "PC-9/ER [12]": {"system": "PC-9/ER", "test": "Induction of apoptosis in human PC-9/ER cells assessed as necrotic cells at 1 uM for 48 hrs by annexin V/PI staining based flow cytometric analysis in presence of […] siRNA (reference value: 2.3%)", "format": "functional"}, "PC-9/ER [13]": {"system": "PC-9/ER", "test": "Induction of apoptosis in human PC-9/ER cells assessed as early apoptotic cells at 1 uM for 48 hrs by annexin V/PI staining based flow cytometric analysis relative to control", "format": "functional", "in_short": "as §1"}, "PC-9/ER [14]": {"system": "PC-9/ER", "test": "Antiproliferative activity against human PC-9/ER cells assessed as reduction in cell survival rate pretreated with UNC0638 followed by compound addition upto 1 uM incubated for 48 hrs by MTT assay", "format": "functional, cell-based", "in_short": "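PC9/ER cells pretreated with UNC0638 (100 nM), DMSO as control, then given Erlotinib at a range of concentrations for 48 h. Viability by MTT: 4 h at 37 °C, formazan dissolved in DMSO, absorbance at 570 nm.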"}, "PC-9/ER [15]": {"system": "PC-9/ER", "test": "Induction of apoptosis in human PC-9/ER cells assessed as viable cells at 1 uM for 48 hrs by annexin V/PI staining based flow cytometric analysis (reference value: 91.4%)", "format": "functional", "details": "read-out: Activity"}, "PC-9/ER [16]": {"system": "PC-9/ER", "test": "Induction of apoptosis in human PC-9/ER cells assessed as viable cells at 1 uM for 48 hrs by annexin V/PI staining based flow cytometric analysis in presence of PTEN vector relative to control", "format": "functional", "details": "read-out: Activity", "in_short": "as §1"}, "PC-9/ER [17]": {"system": "PC-9/ER", "test": "Induction of apoptosis in human PC-9/ER cells assessed as early apoptotic cells at 1 uM for 48 hrs by annexin V/PI staining based flow cytometric analysis in presence of PTEN vector relative to control", "format": "functional", "in_short": "as §1"}, "PC-9/ER [18]": {"system": "PC-9/ER", "test": "Induction of apoptosis in human PC-9/ER cells assessed as early apoptotic cells at 1 uM for 48 hrs by annexin V/PI staining based flow cytometric analysis in presence of […] siRNA (reference value: 1.3%)", "format": "functional"}, "PC-9 [19]": {"system": "PC-9", "test": "Induction of apoptosis in human PC-9 cells assessed as necrotic cells at 0.1 uM for 48 hrs by annexin V/PI staining based flow cytometric analysis in presence of PTEN-siRNA relative to control", "format": "functional", "in_short": "as §2"}, "PC-9/ER [20]": {"system": "PC-9/ER", "test": "Induction of apoptosis in human PC-9/ER cells assessed as necrotic cells at 1 uM for 48 hrs by annexin V/PI staining based flow cytometric analysis (reference value: 2.1%)", "format": "functional"}, "PC-9/ER [21]": {"system": "PC-9/ER", "test": "Induction of apoptosis in human PC-9/ER cells assessed as necrotic cells at 1 uM for 48 hrs by annexin V/PI staining based flow cytometric analysis relative to control", "format": "functional", "in_short": "as §1"}, "PC-9/ER [22]": {"system": "PC-9/ER", "test": "Induction of apoptosis in human PC-9/ER cells assessed as late apoptotic cells at 1 uM for 48 hrs by annexin V/PI staining based flow cytometric analysis (reference value: 5.7%)", "format": "functional"}, "PC-9 [23]": {"system": "PC-9", "test": "Induction of apoptosis in human PC-9 cells assessed as necrotic cells at 0.1 uM for 48 hrs by annexin V/PI staining based flow cytometric analysis relative to control", "format": "functional", "in_short": "as §2"}, "PC-9 [24]": {"system": "PC-9", "test": "Induction of apoptosis in human PC-9 cells assessed as early apoptotic cells at 0.1 uM for 48 hrs by annexin V/PI staining based flow cytometric analysis in presence of PTEN-siRNA relative to control", "format": "functional", "in_short": "as §2"}, "PC-9/ER [25]": {"system": "PC-9/ER", "test": "Induction of apoptosis in human PC-9/ER cells assessed as late apoptotic cells at 1 uM for 48 hrs by annexin V/PI staining based flow cytometric analysis in presence of scramble non-target siRNA (reference value: 4.2%)", "format": "functional"}, "PC-9/ER [26]": {"system": "PC-9/ER", "test": "Induction of apoptosis in human PC-9/ER cells assessed as viable cells at 1 uM for 48 hrs by annexin V/PI staining based flow cytometric analysis in presence of […] siRNA (reference value: 92.2%)", "format": "functional", "details": "read-out: Activity"}, "PC-9/ER [27]": {"system": "PC-9/ER", "test": "Induction of apoptosis in human PC-9/ER cells assessed as viable cells at 1 uM for 48 hrs by annexin V/PI staining based flow cytometric analysis relative to control", "format": "functional", "details": "read-out: Activity", "in_short": "as §1"}, "PC-9 [28]": {"system": "PC-9", "test": "Induction of apoptosis in human PC-9 cells assessed as late apoptotic cells at 0.1 uM for 48 hrs by annexin V/PI staining based flow cytometric analysis in presence of PTEN-siRNA relative to control", "format": "functional", "in_short": "as §2"}, "PC-9/ER [29]": {"system": "PC-9/ER", "test": "Induction of apoptosis in human PC-9/ER cells assessed as necrotic cells at 1 uM for 48 hrs by annexin V/PI staining based flow cytometric analysis in presence of scramble non-target siRNA (reference value: 2.3%)", "format": "functional"}, "PC-9/ER [30]": {"system": "PC-9/ER", "test": "Induction of apoptosis in human PC-9/ER cells assessed as early apoptotic cells at 1 uM for 48 hrs by annexin V/PI staining based flow cytometric analysis in presence of scramble non-target siRNA (reference value: 1.3%)", "format": "functional"}}, "note": "The source made the active and inactive calls. No cut-off for these calls is given here."}
{"smiles": "C#Cc1cccc(Nc2ncnc3cc(OCCOC)c(OCCOC)cc23)c1", "note": "[ERLOTINIB]", "values": [{"measurement": "Activity", "setting": "PC-9/ER [1]", "value": 2.8, "unit": "%"}, {"measurement": "Activity", "setting": "PC-9/ER [2]", "value": 5.7, "unit": "%"}, {"measurement": "Activity", "setting": "PC-9/ER [3]", "value": 17.5, "unit": "%"}, {"measurement": "Activity", "setting": "PC-9 [4]", "value": 18.8, "unit": "%"}, {"measurement": "Activity", "setting": "PC-9 [5]", "value": 17.9, "unit": "%"}, {"measurement": "Activity", "setting": "PC-9/ER [6]", "value": 6.4, "unit": "%"}, {"measurement": "viability at 0.1 µM", "setting": "PC-9 [7]", "value": 76.5, "unit": "%"}, {"measurement": "viability at 0.1 µM", "setting": "PC-9 [8]", "value": 58.2, "unit": "%"}, {"measurement": "Activity", "setting": "PC-9/ER [9]", "value": "inactive"}, {"measurement": "Activity", "setting": "PC-9/ER [10]", "value": 1.5, "unit": "%"}, {"measurement": "viability at 1 µM", "setting": "PC-9/ER [11]", "value": 82.7, "unit": "%"}, {"measurement": "Activity", "setting": "PC-9/ER [12]", "value": 4.5, "unit": "%"}, {"measurement": "Activity", "setting": "PC-9/ER [13]", "value": 4.9, "unit": "%"}, {"measurement": "Activity", "setting": "PC-9/ER [14]", "value": "Active"}, {"measurement": "viability at 1 µM", "setting": "PC-9/ER [15]", "value": 77.8, "unit": "%"}, {"measurement": "viability at 1 µM", "setting": "PC-9/ER [16]", "value": 70.1, "unit": "%"}, {"measurement": "Activity", "setting": "PC-9/ER [17]", "value": 22.7, "unit": "%"}, {"measurement": "Activity", "setting": "PC-9/ER [18]", "value": 0.6, "unit": "%"}, {"measurement": "Activity", "setting": "PC-9 [19]", "value": 1.6, "unit": "%"}, {"measurement": "Activity", "setting": "PC-9/ER [20]", "value": 4.9, "unit": "%"}, {"measurement": "Activity", "setting": "PC-9/ER [21]", "value": 1.6, "unit": "%"}, {"measurement": "Activity", "setting": "PC-9/ER [22]", "value": 14.5, "unit": "%"}, {"measurement": "Activity", "setting": "PC-9 [23]", "value": 5.1, "unit": "%"}, {"measurement": "Activity", "setting": "PC-9 [24]", "value": 15.3, "unit": "%"}, {"measurement": "Activity", "setting": "PC-9/ER [25]", "value": 9.8, "unit": "%"}, {"measurement": "viability at 1 µM", "setting": "PC-9/ER [26]", "value": 77.4, "unit": "%"}, {"measurement": "viability at 1 µM", "setting": "PC-9/ER [27]", "value": 87.1, "unit": "%"}, {"measurement": "Activity", "setting": "PC-9 [28]", "value": 6.6, "unit": "%"}, {"measurement": "Activity", "setting": "PC-9/ER [29]", "value": 6.2, "unit": "%"}, {"measurement": "Activity", "setting": "PC-9/ER [30]", "value": 1.3, "unit": "%"}]}
